# ChEMBL document CHEMBL4387724, “2-Pyridineformamide N(4)-ring incorporated thiosemicarbazones inhibit MCF-7 cells by inhibiting JNK pathway” (Bioorg Med Chem Lett, 2019)
# Columns and labels:
# HeLa [1] = assay: Cytotoxicity against human HeLa cells assessed as reduction in cell growth incubated for 72 hrs by MTT assay; assay type: functional, cell-based
# In short: (§1)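 Cells grown in DMEM with 10% FBS and penicillin-streptomycin at 37 °C, 5% CO2, seeded at 3000 cells/well and attached overnight. Screening series given at 1, 3, 10, 100 μM; follow-up agent at 100 nM–3 μM; both 72 h, with 0.1% DMSO vehicle. MTT (5 mg/mL stock) added for 3 h at 37 °C, formazan dissolved in DMSO, absorbance read at 570 nm. Viability expressed as % of DMSO-treated wells from replicates.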
# MCF7 [2] = assay: Cytotoxicity against human MCF7 cells assessed as reduction in cell growth at 30 uM incubated for 72 hrs by MTT assay relative to control; assay type: functional; conditions: MCF7, 72 h, read-out: GI
# A-431 [3] = assay: Cytotoxicity against human A431 cells assessed as reduction in cell growth incubated for 72 hrs by MTT assay; assay type: functional, cell-based; conditions: A-431, 72 h; in short: as §1
# A-431 [4] = assay: Cytotoxicity against human A431 cells assessed as reduction in cell growth at 100 uM incubated for 72 hrs by MTT assay relative to control; assay type: functional; conditions: A-431, 72 h, read-out: GI; in short: as §1
# A-375 [5] = assay: Cytotoxicity against human A375 cells assessed as reduction in cell growth at 10 uM incubated for 72 hrs by MTT assay relative to control; assay type: functional; conditions: A-375, 72 h, read-out: GI; in short: as §1
# A-375 [6] = assay: Cytotoxicity against human A375 cells assessed as reduction in cell growth at 30 uM incubated for 72 hrs by MTT assay relative to control; assay type: functional; conditions: A-375, 72 h, read-out: GI
# HeLa [7] = assay: Cytotoxicity against human HeLa cells assessed as reduction in cell growth at 10 uM incubated for 72 hrs by MTT assay relative to control; assay type: functional; conditions: read-out: GI; in short: as §1
# A-431 [8] = assay: Cytotoxicity against human A431 cells assessed as reduction in cell growth at 30 uM incubated for 72 hrs by MTT assay relative to control; assay type: functional; conditions: A-431, 72 h, read-out: GI
# A-431 [9] = assay: Cytotoxicity against human A431 cells assessed as reduction in cell growth at 10 uM incubated for 72 hrs by MTT assay relative to control; assay type: functional; conditions: A-431, 72 h, read-out: GI; in short: as §1
# A-375 [10] = assay: Cytotoxicity against human A375 cells assessed as reduction in cell growth at 1 uM incubated for 72 hrs by MTT assay relative to control; assay type: functional; conditions: A-375, 72 h, read-out: GI; in short: as §1
# MCF7 [11] = assay: Cytotoxicity against human MCF7 cells assessed as reduction in cell growth at 3 uM incubated for 72 hrs by MTT assay relative to control; assay type: functional; conditions: MCF7, 72 h, read-out: GI; in short: as §1
# HeLa [12] = assay: Cytotoxicity against human HeLa cells assessed as reduction in cell growth at 3 uM incubated for 72 hrs by MTT assay relative to control; assay type: functional; conditions: read-out: GI; in short: as §1
# HeLa [13] = assay: Cytotoxicity against human HeLa cells assessed as reduction in cell growth at 30 uM incubated for 72 hrs by MTT assay relative to control; assay type: functional; conditions: read-out: GI
# HeLa [14] = assay: Cytotoxicity against human HeLa cells assessed as reduction in cell growth at 1 uM incubated for 72 hrs by MTT assay relative to control; assay type: functional; conditions: read-out: GI; in short: as §1
# A-375 [15] = assay: Cytotoxicity against human A375 cells assessed as reduction in cell growth incubated for 72 hrs by MTT assay; assay type: functional, cell-based; conditions: A-375, 72 h; in short: as §1
# A-431 [16] = assay: Cytotoxicity against human A431 cells assessed as reduction in cell growth at 1 uM incubated for 72 hrs by MTT assay relative to control; assay type: functional; conditions: A-431, 72 h, read-out: GI; in short: as §1
# HeLa [17] = assay: Cytotoxicity against human HeLa cells assessed as reduction in cell growth at 100 uM incubated for 72 hrs by MTT assay relative to control; assay type: functional; conditions: read-out: GI; in short: as §1
# MCF7 [18] = assay: Cytotoxicity against human MCF7 cells assessed as reduction in cell growth incubated for 72 hrs by MTT assay; assay type: functional, cell-based; conditions: MCF7, 72 h; in short: as §1
# A-375 [19] = assay: Cytotoxicity against human A375 cells assessed as reduction in cell growth at 3 uM incubated for 72 hrs by MTT assay relative to control; assay type: functional; conditions: A-375, 72 h, read-out: GI; in short: as §1
# MCF7 [20] = assay: Cytotoxicity against human MCF7 cells assessed as reduction in cell growth at 1 uM incubated for 72 hrs by MTT assay relative to control; assay type: functional; conditions: MCF7, 72 h, read-out: GI; in short: as §1
# A-431 [21] = assay: Cytotoxicity against human A431 cells assessed as reduction in cell growth at 3 uM incubated for 72 hrs by MTT assay relative to control; assay type: functional; conditions: A-431, 72 h, read-out: GI; in short: as §1
# MCF7 [22] = assay: Cytotoxicity against human MCF7 cells assessed as reduction in cell growth at 10 uM incubated for 72 hrs by MTT assay relative to control; assay type: functional; conditions: MCF7, 72 h, read-out: GI; in short: as §1
# A-375 [23] = assay: Cytotoxicity against human A375 cells assessed as reduction in cell growth at 100 uM incubated for 72 hrs by MTT assay relative to control; assay type: functional; conditions: A-375, 72 h, read-out: GI; in short: as §1
# MCF7 [24] = assay: Cytotoxicity against human MCF7 cells assessed as reduction in cell growth at 100 uM incubated for 72 hrs by MTT assay relative to control; assay type: functional; conditions: MCF7, 72 h, read-out: GI; in short: as §1
compound,measurement,setting,value
N/C(=N\NC(=S)N1CCSCC1)c1ccccn1,IC50,HeLa [1],7.8 µM
same,inhibition of growth at 30 µM,MCF7 [2],72.6%
same,IC50,A-431 [3],6.7 µM
same,inhibition of growth at 100 µM,A-431 [4],80.8%
same,inhibition of growth at 10 µM,A-375 [5],83.9%
same,inhibition of growth at 30 µM,A-375 [6],86%
same,inhibition of growth at 10 µM,HeLa [7],54.5%
same,inhibition of growth at 30 µM,A-431 [8],81.3%
same,inhibition of growth at 10 µM,A-431 [9],61.4%
same,inhibition of growth at 1 µM,A-375 [10],34%
same,inhibition of growth at 3 µM,MCF7 [11],29%
same,inhibition of growth at 3 µM,HeLa [12],39.7%
same,inhibition of growth at 30 µM,HeLa [13],80.6%
same,inhibition of growth at 1 µM,HeLa [14],25.1%
same,IC50,A-375 [15],0.76 µM
same,inhibition of growth at 1 µM,A-431 [16],31.7%
same,inhibition of growth at 100 µM,HeLa [17],88.7%
same,IC50,MCF7 [18],8.8 µM
same,inhibition of growth at 3 µM,A-375 [19],80%
same,inhibition of growth at 1 µM,MCF7 [20],16.3%
same,inhibition of growth at 3 µM,A-431 [21],37.2%
same,inhibition of growth at 10 µM,MCF7 [22],54.3%
same,inhibition of growth at 100 µM,A-375 [23],87.8%
same,inhibition of growth at 100 µM,MCF7 [24],72.4%
Cc1ccnc(/C(N)=N/NC(=S)N2CCOCC2)c1,IC50,HeLa [1],38.5 µM
same,inhibition of growth at 30 µM,MCF7 [2],8.16%
same,IC50,A-431 [3],6.8 µM
same,inhibition of growth at 100 µM,A-431 [4],82.8%
same,inhibition of growth at 10 µM,A-375 [5],86%
same,inhibition of growth at 30 µM,A-375 [6],87.4%
same,inhibition of growth at 10 µM,HeLa [7],49.1%
same,inhibition of growth at 30 µM,A-431 [8],74.6%
same,inhibition of growth at 10 µM,A-431 [9],62%
same,inhibition of growth at 1 µM,A-375 [10],43.2%
same,inhibition of growth at 3 µM,MCF7 [11],5.07%
same,inhibition of growth at 3 µM,HeLa [12],44.7%
same,inhibition of growth at 30 µM,HeLa [13],45.2%
same,inhibition of growth at 1 µM,HeLa [14],39.1%
same,IC50,A-375 [15],1.6 µM
same,inhibition of growth at 1 µM,A-431 [16],33.6%
same,inhibition of growth at 100 µM,HeLa [17],82.7%
same,IC50,MCF7 [18],> 100 µM
same,inhibition of growth at 3 µM,A-375 [19],66.6%
same,inhibition of growth at 1 µM,MCF7 [20],1.22%
same,inhibition of growth at 3 µM,A-431 [21],35.5%
same,inhibition of growth at 10 µM,MCF7 [22],6.86%
same,inhibition of growth at 100 µM,A-375 [23],90.6%
same,inhibition of growth at 100 µM,MCF7 [24],12.8%
N/C(=N\NC(=S)N1CCN(c2ccccn2)CC1)c1ccccn1,IC50,HeLa [1],8.6 µM
same,inhibition of growth at 30 µM,MCF7 [2],65.3%
same,IC50,A-431 [3],4.3 µM
same,inhibition of growth at 100 µM,A-431 [4],91.9%
same,inhibition of growth at 10 µM,A-375 [5],74.4%
same,inhibition of growth at 30 µM,A-375 [6],81%
same,inhibition of growth at 10 µM,HeLa [7],56.1%
same,inhibition of growth at 30 µM,A-431 [8],74.9%
same,inhibition of growth at 10 µM,A-431 [9],69%
same,inhibition of growth at 1 µM,A-375 [10],70%
same,inhibition of growth at 3 µM,MCF7 [11],37.2%
same,inhibition of growth at 3 µM,HeLa [12],24.4%
same,inhibition of growth at 30 µM,HeLa [13],78.9%
same,inhibition of growth at 1 µM,HeLa [14],16.7%
same,IC50,A-375 [15],0.7 µM
same,inhibition of growth at 1 µM,A-431 [16],11.6%
same,inhibition of growth at 100 µM,HeLa [17],85.6%
same,IC50,MCF7 [18],13.7 µM
same,inhibition of growth at 3 µM,A-375 [19],73.7%
same,inhibition of growth at 1 µM,MCF7 [20],36%
same,inhibition of growth at 3 µM,A-431 [21],45.8%
same,inhibition of growth at 10 µM,MCF7 [22],46.4%
same,inhibition of growth at 100 µM,A-375 [23],86.8%
same,inhibition of growth at 100 µM,MCF7 [24],68.3%
